The results in this text go back to ChEMBL document CHEMBL4000211, “Discovery of novel polycyclic spiro-fused carbocyclicoxindole-based anticancer agents” (Eur J Med Chem, 2017).

Some results are limits rather than exact numbers.

The subject of one experiment is NCI-H1975. Kind of experiment: Antiproliferative activity against human NCI-H1975 cells after 48 hrs by MTT assay. The class given is functional, cell-based. The conditions noted are these: NCI-H1975, 48 h. In short, it runs like this:
(§1)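 Cells seeded at 3×10³/well and grown 24 h, then exposed 48 h to six final concentrations, twofold steps down from 30. MTT (5 mg/mL) was added for 2–4 h at 37 °C. Supernatant was removed, formazan dissolved in DMSO, and OD read at 570 nm. Results are given as IC50, or as percent inhibition where IC50 exceeds the top concentration. At least three runs.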

For a further experiment, the system named is CT26. Kind of experiment: Antiproliferative activity against mouse CT26 cells after 48 hrs by MTT assay. The experiment is classed as functional, cell-based. The settings on record: CT26, 48 h. In short, it runs like this:
as §1

A further experiment has as its system A2780/Taxol. The experiment in a line: Antiproliferative activity against human A2780T cells at 30 uM after 48 hrs by MTT assay relative to control. The experiment is classed as functional. In short, it runs like this: as §1
A further experiment relates to A549. Kind of experiment: Antiproliferative activity against human A549 cells after 48 hrs by MTT assay. The experiment is classed as functional, cell-based. The conditions noted are these: A549, 48 h. The procedure, abridged:
as §1

A further experiment deals with NCI-H1299. The experiment in a line: Antiproliferative activity against human NCI-H1299 cells after 48 hrs by MTT assay. The class given is functional, cell-based. The settings on record: NCI-H1299, 48 h. The procedure, abridged: as §1
In experiment [1] the test system is A2780S. Kind of experiment: Antiproliferative activity against human A2780S cells at 30 uM after 48 hrs by MTT assay relative to control. The class given is functional. The procedure, abridged: as §1
A further experiment has as its system HCT-116. The experiment in a line: Antiproliferative activity against human HCT116 cells after 48 hrs by MTT assay. The class given is functional, cell-based. The conditions noted are these: HCT-116, 48 h. The procedure, abridged: as §1
The test system of another experiment is BGC-823. The experiment in a line: Antiproliferative activity against human BGC823 cells after 48 hrs by MTT assay. The class given is functional, cell-based. The settings on record: BGC-823, 48 h. In short, it runs like this:
as §1

The next experiment relates to MCF7. Kind of experiment: Antiproliferative activity against human MCF7 cells after 48 hrs by MTT assay. The experiment is classed as functional, cell-based. The conditions noted are these: MCF7, 48 h. In short, it runs like this:
as §1

In experiment [2] the test system is A2780S. The experiment in a line: Antiproliferative activity against human A2780S cells after 48 hrs by MTT assay. The class given is functional, cell-based. The procedure, abridged:
as §1

For `C[C@@H]1C(C=O)=C[C@H]2[C@@H](c3ccccc3O[C@@H]2C)[C@@]12C(=O)Nc1ccc(F)cc12`, the IC50 with NCI-H1975, in the experiment on CT26, in the experiment with A549, with NCI-H1299, in the experiment on HCT-116 and in the experiment with BGC-823 was over 30 µM in each case. The half-maximal inhibitory concentration (IC50) in the experiment on MCF7 is over 30 µM. Also, the values for the inhibition at 30 µM with A2780/Taxol and in the experiment with A2780S [1] were 4.4% and 14.5%, respectively.
As for `C[C@@H]1C(C=O)=C[C@H]2[C@@H](c3cc(Cl)ccc3O[C@@H]2C)[C@@]12C(=O)Nc1ccccc12`, the IC50 with NCI-H1975, with CT26, in the experiment on A549, in the experiment on NCI-H1299, in the experiment with HCT-116 and in the experiment with BGC-823 was over 30 µM in each case. Besides, the IC50 in the experiment on MCF7 is over 30 µM. The inhibition at 30 µM was determined as 5.8% in the experiment with A2780/Taxol and 16.5% with A2780S [1].
Regarding `O=CC1=C[C@@H]2COc3ccccc3[C@H]2C2(C1)C(=O)Nc1ccccc12` (some centres not stated), the IC50 in the experiment on NCI-H1975 was over 30 µM; in the experiment on CT26 it was 27.1 µM; in the experiment with A549, over 30 µM; with NCI-H1299 it was over 30 µM; with HCT-116, 25.8 µM; with BGC-823, over 30 µM. Besides, the IC50 in the experiment on A2780S [2] is 21.6 µM; in the experiment on MCF7, over 30 µM. Also, the inhibition at 30 µM in the experiment on A2780/Taxol is 25%.
With `COc1ccc2c(c1)O[C@H](C)[C@H]1C=C(C=O)[C@@H](C)[C@]3(C(=O)Nc4ccccc43)[C@H]21`, the half-inhibitory concentration (IC50) in the experiment with NCI-H1975, in the experiment with CT26, in the experiment with A549, in the experiment on NCI-H1299, in the experiment with HCT-116 and in the experiment on BGC-823 was over 30 µM throughout. Further, the IC50 in the experiment with MCF7 was over 30 µM. Moreover, the inhibition at 30 µM came to 3.9% with A2780/Taxol and 9.3% in the experiment with A2780S [1].
With `C[C@@H]1C(C=O)=C[C@H]2[C@@H](c3ccccc3O[C@@H]2C)[C@@]12C(=O)Nc1cc(Cl)ccc12`, the IC50 in the experiment with NCI-H1975, in the experiment with CT26, in the experiment on A549, in the experiment with NCI-H1299, with HCT-116 and in the experiment with BGC-823 was over 30 µM each time. The IC50 in the experiment on A2780S [2] was 19.7 µM; with MCF7, over 30 µM. In the experiment with A2780/Taxol, the inhibition at 30 µM came out at 13.1%.
As to `C[C@@H]1C(C=O)=C[C@H]2[C@@H](c3ccccc3OC2(C)C)[C@@]12C(=O)Nc1ccccc12`, the concentration for half-maximal inhibition (IC50) with NCI-H1975, in the experiment with CT26, in the experiment on A549, with NCI-H1299, with HCT-116 and in the experiment with BGC-823 was over 30 µM in each case. The compound also registered an IC50 with MCF7 of over 30 µM. The results for the inhibition at 30 µM with A2780/Taxol and with A2780S [1] were 3.8% and 14.4%, respectively.
Consider `CCC[C@@H]1C(C=O)=C[C@H]2[C@@H](c3ccccc3O[C@@H]2CCC)[C@@]12C(=O)Nc1ccccc12`, for which the IC50 with NCI-H1975, in the experiment on CT26, in the experiment with A549, in the experiment on NCI-H1299, in the experiment with HCT-116 and with BGC-823 was over 30 µM in each case. The IC50 is 25.7 µM with A2780S [2] and over 30 µM with MCF7. The compound also had an inhibition at 30 µM with A2780/Taxol of 33.1%.
On to `C[C@@H]1C(C=O)=C[C@H]2[C@@H](c3ccccc3O[C@@H]2C)[C@@]12C(=O)N(c1ccccc1)c1ccccc12`, for which the IC50 is over 30 µM in the experiment with NCI-H1975; over 30 µM in the experiment on CT26; over 30 µM with A549; 30 µM in the experiment with NCI-H1299; over 30 µM with HCT-116; 25.7 µM in the experiment with BGC-823. Moreover, the figures for the IC50 in the experiment with A2780S [2] and with MCF7 were 18.9 µM and over 30 µM, respectively. This compound also gave an inhibition at 30 µM in the experiment with A2780/Taxol of 40.6%.
For `Cc1ccc2c(c1)[C@]1(C(=O)N2)[C@H](C)C(C=O)=C[C@H]2[C@H]1c1ccccc1O[C@@H]2C`, the 50% inhibitory concentration (IC50) in the experiment on NCI-H1975, in the experiment with CT26, in the experiment with A549, in the experiment on NCI-H1299, in the experiment with HCT-116 and with BGC-823 was over 30 µM in each case. In the experiment on MCF7, this compound registered an IC50 of over 30 µM. Moreover, the inhibition at 30 µM in the experiment with A2780/Taxol came to 7.1%; in the experiment on A2780S [1], 12.8%.
As for `Cc1ccc2c(c1)[C@@H]1[C@H](C=C(C=O)[C@@H](C)[C@]13C(=O)Nc1ccccc13)[C@@H](C)O2`, the IC50 with NCI-H1975, with CT26, in the experiment on A549, with NCI-H1299, in the experiment on HCT-116 and in the experiment with BGC-823 was over 30 µM each time. In addition, the IC50 in the experiment on MCF7 is over 30 µM. The inhibition at 30 µM in the experiment with A2780/Taxol came out at 10.4%; in the experiment on A2780S [1], 28.2%.
For the compound `C[C@@H]1C(C=O)=C[C@H]2[C@@H](c3ccccc3O[C@@H]2C)[C@@]12C(=O)N(C)c1ccccc12`, the IC50 with NCI-H1975, in the experiment on CT26, with A549, in the experiment with NCI-H1299, with HCT-116 and with BGC-823 was over 30 µM in each case. In the experiment with MCF7, the IC50 is over 30 µM. Moreover, the inhibition at 30 µM with A2780/Taxol is 4.5%; in the experiment on A2780S [1] it was 26.3%.
For the compound `CC[C@@H]1C(C=O)=C[C@H]2[C@@H](c3ccccc3O[C@@H]2CC)[C@@]12C(=O)Nc1ccccc12`, the IC50 in the experiment with NCI-H1975, in the experiment with CT26, in the experiment on A549, in the experiment on NCI-H1299, in the experiment on HCT-116 and in the experiment on BGC-823 was over 30 µM in each case. In the experiment with MCF7, the IC50 was over 30 µM. Also, the inhibition at 30 µM with A2780/Taxol was 9%; in the experiment on A2780S [1], 34.1%.
Turning to `C[C@@H]1C(C=O)=C[C@H]2[C@@H](c3cc([N+](=O)[O-])ccc3O[C@@H]2C)[C@@]12C(=O)Nc1ccccc12`, the IC50 in the experiment on NCI-H1975, in the experiment with CT26, in the experiment on A549, with NCI-H1299, with HCT-116 and in the experiment on BGC-823 was over 30 µM throughout. Also, in the experiment with MCF7, the IC50 is over 30 µM. Besides, the inhibition at 30 µM in the experiment on A2780/Taxol worked out at 0.2%; with A2780S [1] it was 25.2%.
With `C[C@@H]1C(C=O)=C[C@H]2[C@@H](c3ccccc3N[C@@H]2C)[C@@]12C(=O)Nc1ccccc12`, the IC50 with NCI-H1975, with CT26, in the experiment on A549, in the experiment with NCI-H1299, in the experiment on HCT-116 and with BGC-823 was over 30 µM in each case. The compound further returned an IC50 with MCF7 of over 30 µM. The figures for the inhibition at 30 µM in the experiment on A2780/Taxol and in the experiment on A2780S [1] were 15.2% and 47.2%, respectively.
For `C[C@@H]1C(C=O)=C[C@H]2[C@@H](c3ccccc3O[C@@H]2C)[C@@]12C(=O)Nc1ccccc12`, the IC50 with NCI-H1975, in the experiment on CT26, in the experiment on A549, with NCI-H1299, with HCT-116 and in the experiment on BGC-823 was over 30 µM each time. This compound gave an IC50 in the experiment on MCF7 of over 30 µM. Moreover, the inhibition at 30 µM with A2780/Taxol came out at 17.3%; with A2780S [1], 23.5%.
With `C[C@@H]1C(C=O)=C[C@H]2[C@@H](c3cccc(F)c3O[C@@H]2C)[C@@]12C(=O)Nc1ccccc12`, the IC50 in the experiment with NCI-H1975, in the experiment with CT26, in the experiment on A549, in the experiment on NCI-H1299, in the experiment on HCT-116 and in the experiment on BGC-823 was over 30 µM throughout. For the same compound, the IC50 in the experiment on MCF7 was over 30 µM. The inhibition at 30 µM was found to be 5.7% in the experiment with A2780/Taxol and 22.2% in the experiment on A2780S [1].
As to `C[C@@H]1C(C=O)=C[C@H]2[C@@H](c3cc(Br)ccc3O[C@@H]2C)[C@@]12C(=O)Nc1ccccc12`, the IC50 in the experiment with NCI-H1975, in the experiment on CT26, in the experiment with A549, in the experiment on NCI-H1299, with HCT-116 and with BGC-823 was over 30 µM in each case. This compound also showed an IC50 in the experiment with MCF7 of over 30 µM. Moreover, the inhibition at 30 µM in the experiment on A2780/Taxol is 2.3%; in the experiment on A2780S [1] it was 35.9%.
As to `C[C@@H]1C(C=O)=C[C@H]2[C@@H](c3cc(F)ccc3O[C@@H]2C)[C@@]12C(=O)Nc1ccccc12`, the IC50 in the experiment on NCI-H1975, in the experiment with CT26, with A549, in the experiment on NCI-H1299, with HCT-116 and in the experiment with BGC-823 was over 30 µM in each case. In the experiment with MCF7, this compound registered an IC50 of over 30 µM. The inhibition at 30 µM is 2.6% in the experiment on A2780/Taxol and 22.7% in the experiment with A2780S [1].
